Compound activity deposited in PubChem BioAssay by The Scripps Research Institute Molecular Screening Center.
M4 PAM – positive allosteric modulators of human muscarinic M4 receptor; CHO-K1 hM4/Gqi5, Fluo-8 calcium fluorescence, ACh EC20; 0% = ACh EC20, 100% = maximal ACh; activation, % at 3 µM; 360,000 tested, 0.4% active; AID 624126;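 active = activation above its plate's cutoff, the mean activation of sample wells plus 3 SD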
CHRM5 PAM – potentiates acetylcholine response at human M5 receptor. P08912. CHO-K1 hM5, Fluo-8 calcium, ACh EC20 PAM; 0% = ACh EC20, 100% = ACh EC100. activation, % at 3 µM. 360,000 tested, 0.3% active;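 active = activation above the run cutoff, the mean activation of all test compounds plus 3 SD, cut at about 18% in these data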
Target sequence (P08912 whole entry, looked up): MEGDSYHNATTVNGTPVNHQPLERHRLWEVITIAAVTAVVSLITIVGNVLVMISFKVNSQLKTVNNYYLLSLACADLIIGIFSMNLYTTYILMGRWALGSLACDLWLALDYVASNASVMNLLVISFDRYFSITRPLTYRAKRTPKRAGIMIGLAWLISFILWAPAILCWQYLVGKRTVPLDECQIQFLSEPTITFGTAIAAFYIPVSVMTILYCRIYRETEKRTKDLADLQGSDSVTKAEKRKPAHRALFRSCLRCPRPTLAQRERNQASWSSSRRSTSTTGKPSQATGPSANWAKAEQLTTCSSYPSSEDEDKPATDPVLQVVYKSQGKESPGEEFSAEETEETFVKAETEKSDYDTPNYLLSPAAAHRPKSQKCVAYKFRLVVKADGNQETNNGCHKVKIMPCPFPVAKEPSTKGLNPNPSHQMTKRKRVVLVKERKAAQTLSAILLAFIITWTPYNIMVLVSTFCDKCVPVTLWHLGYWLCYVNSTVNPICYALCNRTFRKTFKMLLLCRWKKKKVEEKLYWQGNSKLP
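Assay system – human M5 receptor in CHO-K1 cells · Read-out – % activation, ACh-normalized · Technique – Fluo-8 calcium fluorescence · Dosing – single-point, 3 µM nominal · Incubation – Fluo-8 loading 80 min at 37 °C plus 30 min room temperature · Repeats – singlicate, one well per test compound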
M5 antag – CHRM5 antagonism in calcium assay; inhibition, % at 3 µM; CHO-hM5 cells, Fluo-8 calcium fluorescence, ACh EC80; 360,000 tested, 0.59% active; P08912; AID 624040;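 active = inhibition above a per-plate cutoff, the mean of that plate's test compounds plus 3 SD, cut at about 27% in these data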
M5 ag – CHRM5 agonism in calcium assay; P08912; CHO-K1 hM5 cells, Fluo-8 calcium fluorescence; 0% DMSO wells, 100% maximal acetylcholine response; activation, % at 3 µM; 360,000 tested, 0.19% active;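 active = activation above the run's mean over test compounds plus 3 SD, cut at about 23% in these data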;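 also: signal is peak over basal fluorescence ratio across the kinetic read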
CHRM4 agonist – CHRM4 agonism in calcium assay; CHO-K1 hM4/Gqi5, Fluo-8 calcium fluorescence; vehicle 0%, full acetylcholine response 100%; 360,000 tested, 0.14% active; P08173; activation, % at 3 µM; AID 624127;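 active = activation above the run mean over all test wells plus 3 SD, cut at about 32% in these data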;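 also: peak over basal fluorescence ratio per well then scaled between controls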
M4 antag – antagonists of human muscarinic M4 receptor (CHRM4); P08173; CHO-hM4 cells, ACh EC80, Fluo-8 calcium fluorescence; inhibition, % at 3 µM; 360,000 tested, 0.73% active;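 active = inhibition above its plate's cutoff, the mean inhibition of sample wells plus 3 SD, cut at about 27% in these data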
Numbers stand for hits; . = inactive; ! = a repeat was not active. A selection: hits, their analogues and other compounds. The true share with any hit is near 1.9%.

SMILES	M4 PAM	CHRM5 PAM	M5 antag	M5 ag	CHRM4 agonist	M4 antag
O=C(O)CCN(CC(=O)c1ccc(Cl)cc1)S(=O)(=O)c1ccc([N+](=O)[O-])cc1	.	.	.	.	.	.
CCCNC(=S)Nc1cccc(C(F)(F)F)c1	.	.	.	.	.	.
O=C(c1ccccc1)N1CCN2C(=O)c3ccccc3C12c1ccc(Cl)cc1 (stereo unspecified)	.	.	.	.	.	.
CCC(CO)Oc1cc(NC(=O)c2ccccc2)c2ncn(C(C)C)c2c1 (stereo unspecified)	.	.	.	.	.	.
CCN(CC)C1CCN(C(=O)c2cc(COc3cccc4cccnc34)on2)C1 (stereo unspecified)	.	.	.	.	.	38.3
CSc1sc(C(=O)NCC2CC2)c(-c2cccs2)c1C#N	17	.	.	.	.	.
OC(c1ccc(F)cc1)c1nc(-c2cc3ccccc3o2)cs1 (stereo unspecified)	.	.	.	.	61	.
O=C(c1ccc(Cl)cc1)[C@@H]1[C@@H]2C(=O)N(c3cccc4ccccc34)C(=O)[C@@H]2C2c3ccccc3C=NN21 (stereo partly specified)	.	.	.	.	.	.
CC(C)Oc1ccc(/C(O)=C2/C(=O)C(=O)N(Cc3cccnc3)C2c2ccco2)cc1 (stereo unspecified)	19	.	.	.	.	.
Cc1cc2nc3c(=O)n(CCc4ccccc4)c(=O)[nH]c3nc2cc1N	.	.	.	32	.	.
CCN1C(=O)/C(=C2\Sc3ccccc3N2CC)OC1=S	22.9	.	.	.	.	.
Cc1ccc2c(Cl)cc(Cl)c(OCC(=O)NC3CCS(=O)(=O)C3)c2n1 (stereo unspecified)	.	.	.	.	.	.
COc1ccc(Cl)cc1NS(=O)(=O)c1cccc(C(=O)NC2CCN(Cc3ccccc3)CC2)c1	.	.	.	.	.	32
O=C(CCCn1nnnc1CN1CCOCC1)N1CCN(c2ccccc2F)CC1	.	.	.	.	.	.
CC1CNCCN1S(=O)(=O)c1cccc2cnccc12 (stereo unspecified)	.	.	.	52!	.	.
O=C(Nc1nc(-c2ccccc2)cs1)c1ccccc1NS(=O)(=O)c1ccc(F)cc1	.	.	42	.	.	31
c1ccc(CCCNc2ncnc3nc[nH]c23)cc1	.	.	.	.	.	.
COc1cccc(CN2CCNC(=O)C2CC(=O)NCCCN2CCCC2=O)c1 (stereo unspecified)	15.0	.	.	.	.	.
CCOc1ccccc1Oc1c(C)oc2c(CN3CCN(CCO)CC3)c(O)ccc2c1=O	.	.	.	.	.	.
O=C(NC(=S)N1CCCC1)c1ccc(Cl)cc1Cl	.	.	.	.	.	.
COc1ccccc1CN(C)C[C@@H]1OCc2cnnn2CCCC(=O)N([C@@H](C)CO)C[C@H]1C	.	.	.	.	.	.
CCCCc1cc(O)c(CCCC)c(O)c1	.	.	33	64	106	52
CCC1=NN(C(=O)c2ccc(Br)cc2)C(O)(c2ccc(C)cc2)C1 (stereo unspecified)	22	.	.	.	.	.
CCCCn1c(=O)[nH]c2nc3cc(N)ccc3nc2c1=O	.	.	.	.	57	.
Cc1ccc(CNC(=O)c2cccc3c2C(=O)c2ccc(N4CCCCC4)cc2S3(=O)=O)cc1	.	.	31.8	60.5	99.3	.
SMILES	M4 PAM	CHRM5 PAM	M5 antag	M5 ag	CHRM4 agonist	M4 antag
Cc1nc(C)c(-c2csc(Nc3ccccn3)n2)s1	.	.	.	.	.	.
COc1ccc(C2C3=C(Nc4ncnn42)c2ccccc2CCC3)cc1 (stereo unspecified)	.	.	.	.	.	.
CCOc1ccc(C2NCCc3cc(OC)c(OC)cc32)cc1OC (stereo unspecified)	14	.	.	.	.	.
COc1ccccc1-n1c(C)nc2cc(C(=O)NCCN3CCOCC3)ccc21	.	.	.	.	.	.
O=C(NC1CCCC1)C1C(c2ccc(C(F)(F)F)cc2)=Nc2ccccc2N1C(=O)c1cccc(C(F)(F)F)c1 (stereo unspecified)	.	.	.	.	.	35
NC(=O)c1ccc(NC(=O)C2CC2)cc1	22	.	.	.	.	.
CCN1CCN(C2=C(NS(=O)(=O)c3ccc(NC(C)=O)cc3)C(=O)c3ccccc3C2=O)CC1	.	.	.	.	.	.
Cc1ccc(Nc2nc(-c3sc(N)nc3C)cs2)cc1	.	20	.	.	.	.
COc1ccc(N=Cc2oc3ccc4ccccc4c3c2O)cc1	.	.	.	47	.	.
O=C(Nc1ccc(F)cc1)Nc1ccccc1F	.	.	.	.	.	.
CCC(C)c1ccccc1OCCn1ccnc1 (stereo unspecified)	.	.	30	.	.	.
Cc1sc2ncnc(N3CCC(C(=O)Nc4ccc(Br)cc4Br)CC3)c2c1C	21.6	.	.	.	.	.
CC(=O)c1c(C)[nH]c(C)c1C(C)=O	32	27	.	.	.	.
CS(=O)(=O)N(CC(=O)NC1CC2CCC1C2)c1cccc(C(F)(F)F)c1 (stereo unspecified)	.	.	.	.	.	.
FC(F)c1nnc2ccc(Cl)nn12	.	.	.	.	.	.
COc1ccc(NC(=O)C2CCN(c3nc(-c4ccc(OC)cc4)no3)CC2)cc1	.	.	.	.	.	.
CCCCCCCCCCCCCCCCn1cc[n+](C)c1	.	.	48	.	.	30
N#CC(C#N)=C1C=CC=CN1/C(=C\c1ccco1)C(=O)c1ccc(Br)cc1	.	.	.	.	.	69
COc1ccc(-c2nc(CS(=O)CC(=O)N3CCN(C)CC3)c(C)o2)cc1 (stereo unspecified)	.	.	.	.	.	.
CNc1nc(NCc2ccc(N(C)C)cc2)c2sccc2n1	.	.	.	.	.	.
COc1ccccc1C(=O)NCc1ccccn1	.	.	.	.	.	.
CN(C)S(=O)(=O)c1cccc(C(=O)OCC(=O)Nc2sccc2C(N)=O)c1	.	.	.	.	.	38
OC(C#CCN1CCCC1)(c1ccccc1)c1cccnc1 (stereo unspecified)	.	.	76	.	.	86
CCN(C(=O)CSc1nnc(COc2ccccc2F)n1N)c1c(N)n(Cc2ccccc2)c(=O)[nH]c1=O	.	.	.	.	.	.
